According to ChEMBL document CHEMBL1649120, “Differential effects of inhibiting chitin and 1,3-{beta}-D-glucan synthesis in ras and calcineurin mutants of Aspergillus fumigatus” (2009):
Activity calls are given as the source filed them. The calls are words filed in the database; no cut-off is given here. *1 amine or outer side, *2 acyl side, *3 side chain or, on linkers, in order; H or OH if unused. Where a SMILES comes first, the peptide text is derived from it. Bridges are numbered along the chain shown (N, C = ends). [ ]: non-standard residue; d: D form. The star is where a group is joined. hTyr(3S-OH,4S-OH,3'-OSO3H) = N[C@H](C(=O)O)[C@H](O)[C@@H](O)c1ccc(O)c(OS(=O)(=O)O)c1; pTerphenylCO(4''-OnC5H11) = CCCCCOc1ccc(-c2ccc(-c3ccc(C(=O)*)cc3)cc2)cc1; Orn(4R-OH,5R-OH) = O=C([C@H](C[C@@H](O)[C@@H](O)N[*:3])N[*:1])[*:2]; hTyr(3S-OH,4S-OH) = N[C@H](C(=O)O)[C@H](O)[C@@H](O)c1ccc(O)cc1; Pro(3S-OH,4S-Me) = C[C@H]1CN[C@H](C(=O)O)[C@H]1O; X1 = CCCCCOc1ccc(-c2cc(-c3ccc(C(=O)*)cc3)no2)cc1; Gln(3R-OH) = NC(=O)C[C@@H](O)[C@H](N)C(=O)O; Hyp = O=C(O)[C@@H]1C[C@@H](O)CN1

Tests used:
Aspergillus fumigatus [1] = assay: Antifungal activity against Aspergillus fumigatus Af293 assessed as abnormal hyphal growth by CLSI method; format: functional; details: read-out: MEC
In short: (§1)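 MEC by CLSI broth microdilution in RPMI 1640. Conidia were incubated with or without drug for 48 h at 37°C, in triplicate.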

Aspergillus fumigatus [2] = assay: Antifungal activity against cnaA deficient Aspergillus fumigatus Af293 assessed as abnormal hyphal growth by CLSI method; format: functional; details: read-out: MEC; in short: as §1
Aspergillus fumigatus [3] = assay: Antifungal activity against Aspergillus fumigatus Af293 expressing cnaA gene assessed as abnormal hyphal growth by CLSI method; format: functional; details: read-out: MEC; in short: as §1
Aspergillus fumigatus [4] = assay: Antifungal activity against crzA deficient Aspergillus fumigatus Af293 assessed as abnormal hyphal growth by CLSI method; format: functional; details: read-out: MEC; in short: as §1
Aspergillus fumigatus [5] = assay: Antifungal activity against Aspergillus fumigatus Af293 expressing crzA gene assessed as abnormal hyphal growth by CLSI method; format: functional; details: read-out: MEC; in short: as §1
Aspergillus fumigatus [6] = assay: Antifungal activity against Aspergillus fumigatus H237 assessed as abnormal hyphal growth by CLSI method; format: functional; details: read-out: MEC; in short: as §1
Aspergillus fumigatus [7] = assay: Antifungal activity against rasA deficient Aspergillus fumigatus H237 assessed as abnormal hyphal growth by CLSI method; format: functional; details: read-out: MEC; in short: as §1
Aspergillus fumigatus [8] = assay: Antifungal activity against Aspergillus fumigatus H237 expressing rasA gene assessed as abnormal hyphal growth by CLSI method; format: functional; details: read-out: MEC; in short: as §1
Aspergillus fumigatus [9] = assay: Antifungal activity against Aspergillus fumigatus H237 expressing dominant-active rasA gene assessed as abnormal hyphal growth by CLSI method; format: functional; details: read-out: MEC; in short: as §1
Aspergillus fumigatus [10] = assay: Antifungal activity against cnaA deficient Aspergillus fumigatus Af293 assessed as inhibition of hyphal growth at germling stage at 1 ug/ml by CLSI method; format: functional, organism-based
In short: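 Conidia were grown as for CLSI susceptibility testing in RPMI 1640 with or without echinocandin (1 μg/ml) for 48 h at 37°C. Hyphal morphology was then examined by bright-field microscopy.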

| Structure (SMILES) | minimal effective concentration (Aspergillus fumigatus [1]) [µg/mL] | minimal effective concentration (Aspergillus fumigatus [2]) [µg/mL] | minimal effective concentration (Aspergillus fumigatus [3]) [µg/mL] | minimal effective concentration (Aspergillus fumigatus [4]) [µg/mL] | minimal effective concentration (Aspergillus fumigatus [5]) [µg/mL] | minimal effective concentration (Aspergillus fumigatus [6]) [µg/mL] | minimal effective concentration (Aspergillus fumigatus [7]) [µg/mL] | minimal effective concentration (Aspergillus fumigatus [8]) [µg/mL] | minimal effective concentration (Aspergillus fumigatus [9]) [µg/mL] | Activity (Aspergillus fumigatus [10]) |
| --- | --- | --- | --- | --- | --- | --- | --- | --- | --- | --- |
| CCCCCOc1ccc(-c2cc(-c3ccc(C(=O)N[C@H]4C[C@@H](O)[C@@H](O)NC(=O)[C@@H]5[C@@H](O)[C@@H](C)CN5C(=O)[C@H]([C@H](O)CC(N)=O)NC(=O)[C@H]([C@H](O)[C@@H](O)c5ccc(O)c(OS(=O)(=O)O)c5)NC(=O)[C@@H]5C[C@@H](O)CN5C(=O)[C@H]([C@@H](C)O)NC4=O)cc3)no2)cc1 [MICAFUNGIN] (X1-[Orn(4R-OH,5R-OH)]T[Hyp][hTyr(3S-OH,4S-OH,3'-OSO3H)][Gln(3R-OH)][Pro(3S-OH,4S-Me)]; lactam 1-C) | 0.125 | 0.0039 | 0.125 | 0.0312 | 0.0625 | 0.125 | > 4 | 0.125 | 0.0156 | Active |
| CCCCCOc1ccc(-c2ccc(-c3ccc(C(=O)N[C@H]4C[C@@H](O)[C@@H](O)NC(=O)[C@@H]5[C@@H](O)[C@@H](C)CN5C(=O)[C@H]([C@@H](C)O)NC(=O)[C@H]([C@H](O)[C@@H](O)c5ccc(O)cc5)NC(=O)[C@@H]5C[C@@H](O)CN5C(=O)[C@H]([C@@H](C)O)NC4=O)cc3)cc2)cc1 [ANIDULAFUNGIN] ({pTerphenylCO(4''-OnC5H11)}-[Orn(4R-OH,5R-OH)]T[Hyp][hTyr(3S-OH,4S-OH)]T[Pro(3S-OH,4S-Me)]; lactam 1-C) | 0.0625 | 0.0039 | 0.0625 | 0.0156 | 0.125 | 0.0625 | 2 | 0.125 | 0.0156 | Active |
